Experimental data taken from article PMC4750707 (Antimicrobial Agents and Chemotherapy, 2016).
Values after ≈ are worked out from the molar mass of the structure shown.

Assays:
[1] = test system: P. aeruginosa; experiment: Broth microdilution MIC; format: cell-based; conditions: Pseudomonas aeruginosa
In short: (§1)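 MICs by CLSI broth microdilution in cation-adjusted Mueller-Hinton broth. Strains grown in BHI broth at 35°C: E. coli K-12, P. aeruginosa 1771 and S. aureus ATCC 29213. H. influenzae Rd grown in BHI with Haemophilus test medium supplement (hemin and β-NAD, 15 μg/ml each).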

[2] = test system: H. influenzae; experiment: Broth microdilution MIC; format: cell-based; conditions: Haemophilus influenzae
In short: as §1

[3] = test system: S. aureus; experiment: Broth microdilution MIC; format: cell-based; conditions: Staphylococcus aureus, ATCC29213
In short: as §1

[4] = target: T1, E. coli PBP2 (Escherichia coli, UniProt P0AD65); experiment: PBP competition assay with Bocillin FL; format: binding
T1 sequence (P0AD65 1-633): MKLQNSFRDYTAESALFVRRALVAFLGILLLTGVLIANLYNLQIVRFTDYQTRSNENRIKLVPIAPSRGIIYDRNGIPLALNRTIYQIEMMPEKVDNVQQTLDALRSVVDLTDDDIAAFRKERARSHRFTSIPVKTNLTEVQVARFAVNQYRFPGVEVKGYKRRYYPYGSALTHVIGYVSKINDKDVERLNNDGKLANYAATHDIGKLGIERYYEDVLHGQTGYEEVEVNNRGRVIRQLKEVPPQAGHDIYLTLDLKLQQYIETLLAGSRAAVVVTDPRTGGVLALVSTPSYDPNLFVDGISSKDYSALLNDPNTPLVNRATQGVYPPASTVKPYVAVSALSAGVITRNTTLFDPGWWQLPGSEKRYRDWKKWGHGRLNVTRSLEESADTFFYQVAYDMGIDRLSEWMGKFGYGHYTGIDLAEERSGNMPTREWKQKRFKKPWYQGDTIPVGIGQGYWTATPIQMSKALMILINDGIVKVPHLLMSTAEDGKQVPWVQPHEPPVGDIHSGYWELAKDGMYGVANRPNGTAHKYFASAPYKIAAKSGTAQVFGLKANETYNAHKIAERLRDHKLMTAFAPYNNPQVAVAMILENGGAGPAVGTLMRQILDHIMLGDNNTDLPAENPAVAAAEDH
In short: (§2)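 E. coli K-12 or P. aeruginosa 1771 grown in BHI at 35°C to A600 ~1.5. Cells in 50 mM phosphate pH 7.0 were French-pressed; membranes pelleted at 150,000 × g. Membranes (10–20 μg protein) were pre-incubated with test compound 10 min at 30°C, then Bocillin FL (100 μM final) 20 min. SDS-PAGE, fluorescence scan. IC50 in μg/ml from ≥8 concentrations versus no-drug control.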

[5] = target: T2, E. coli PBP3 (Escherichia coli, UniProt P0AD68); experiment: PBP competition assay with Bocillin FL; format: binding
T2 sequence (P0AD68 1-588): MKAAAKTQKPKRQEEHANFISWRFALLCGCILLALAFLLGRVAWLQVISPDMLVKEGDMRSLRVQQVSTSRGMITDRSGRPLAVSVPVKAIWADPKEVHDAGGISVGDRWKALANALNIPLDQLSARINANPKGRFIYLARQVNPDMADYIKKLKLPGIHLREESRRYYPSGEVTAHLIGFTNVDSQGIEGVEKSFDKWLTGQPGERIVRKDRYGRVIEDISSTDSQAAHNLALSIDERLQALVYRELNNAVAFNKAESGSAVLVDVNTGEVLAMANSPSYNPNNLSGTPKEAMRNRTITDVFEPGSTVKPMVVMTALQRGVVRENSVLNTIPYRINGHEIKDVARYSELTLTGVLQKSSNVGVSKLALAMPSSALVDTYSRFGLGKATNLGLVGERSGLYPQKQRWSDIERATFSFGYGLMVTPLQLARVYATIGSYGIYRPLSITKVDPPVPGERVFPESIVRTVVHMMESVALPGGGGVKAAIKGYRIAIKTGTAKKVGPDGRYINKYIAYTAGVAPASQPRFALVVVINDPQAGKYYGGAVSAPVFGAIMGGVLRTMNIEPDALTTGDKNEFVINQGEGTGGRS
In short: as §2

[6] = test system: E. coli PBP5/6; experiment: PBP competition assay with Bocillin FL; format: binding, Escherichia coli; conditions: E. coli K-12 membranes; Bocillin FL 100 μM
In short: as §2

[7] = target: P. aeruginosa PBP3 (Pseudomonas aeruginosa, UniProt G3XD46); experiment: PBP competition assay with Bocillin FL; format: binding
[8] = target: H. influenzae PBP1a (Haemophilus influenzae, UniProt P31776); experiment: PBP competition assay with Bocillin FL; format: binding
In short: (§3)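 H. influenzae Rd grown in supplemented BHI at 35°C (A600 0.6–0.7). Cells in KPN buffer (20 mM K-phosphate, 140 mM NaCl, pH 7.5), lysozyme-treated 30 min, French-pressed; membranes at 150,000 × g. Used 100–120 μg membrane protein. Test compound 10 min at 30°C, then Bocillin FL 100 μM final for 20 min. Gel fluorescence band volumes; IC50 from three assays of six concentrations.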

[9] = target: H. influenzae PBP3a/b (Haemophilus influenzae, UniProt P45059); experiment: PBP competition assay with Bocillin FL; format: binding
In short: as §3

[10] = target: S. aureus PBP2 (Staphylococcus aureus, UniProt Q9R744); experiment: PBP competition assay with Bocillin FL; format: binding
In short: (§4)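 S. aureus ATCC 29213 membranes were prepared in KPN buffer pH 7.5. Lysis used lysostaphin 400 μg/ml for 1 h at 37°C plus protease inhibitors, DNase and RNase, then French press. Membranes (10–20 μg protein) received test compound for 10 min at 30°C, then Bocillin FL 100 μM final for 20 min. SDS-PAGE band volumes; IC50 from three assays of six concentrations versus no-drug control.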

[11] = target: S. aureus PBP3 (Staphylococcus aureus, UniProt Q9XDB3); experiment: PBP competition assay with Bocillin FL; format: binding
In short: as §4

[12] = target: T3, S. aureus PBP4 (Staphylococcus aureus, UniProt P72355); experiment: PBP competition assay with Bocillin FL; format: binding
T3 sequence (P72355 25-431): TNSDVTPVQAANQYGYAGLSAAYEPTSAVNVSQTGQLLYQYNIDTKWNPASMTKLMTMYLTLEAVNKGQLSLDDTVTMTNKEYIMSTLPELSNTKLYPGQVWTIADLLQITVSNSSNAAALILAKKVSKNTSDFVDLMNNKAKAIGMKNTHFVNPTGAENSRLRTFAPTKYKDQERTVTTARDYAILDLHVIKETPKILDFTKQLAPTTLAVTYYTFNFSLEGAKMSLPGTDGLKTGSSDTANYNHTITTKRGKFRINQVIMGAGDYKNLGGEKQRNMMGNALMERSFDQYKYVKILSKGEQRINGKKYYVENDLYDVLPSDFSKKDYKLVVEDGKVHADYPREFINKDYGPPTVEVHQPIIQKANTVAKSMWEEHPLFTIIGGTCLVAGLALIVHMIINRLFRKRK

P. aeruginosa PBP3, sequence (G3XD46 whole entry): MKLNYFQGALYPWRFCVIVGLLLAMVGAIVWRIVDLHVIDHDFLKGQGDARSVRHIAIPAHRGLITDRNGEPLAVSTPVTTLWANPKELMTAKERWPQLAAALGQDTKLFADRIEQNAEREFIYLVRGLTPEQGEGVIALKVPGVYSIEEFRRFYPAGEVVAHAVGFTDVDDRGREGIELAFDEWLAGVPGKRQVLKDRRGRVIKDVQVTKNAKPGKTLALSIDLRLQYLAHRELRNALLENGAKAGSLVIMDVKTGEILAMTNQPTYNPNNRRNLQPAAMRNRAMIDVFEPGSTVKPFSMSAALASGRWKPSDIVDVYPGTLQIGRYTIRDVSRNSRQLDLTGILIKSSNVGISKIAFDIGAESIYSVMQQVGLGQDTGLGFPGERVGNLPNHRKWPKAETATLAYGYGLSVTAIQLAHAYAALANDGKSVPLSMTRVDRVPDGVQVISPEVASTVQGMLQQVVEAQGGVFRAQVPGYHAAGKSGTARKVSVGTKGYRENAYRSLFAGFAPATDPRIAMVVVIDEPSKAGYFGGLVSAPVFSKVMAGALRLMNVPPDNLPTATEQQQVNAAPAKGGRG
S. aureus PBP2, sequence (Q9R744 1-727): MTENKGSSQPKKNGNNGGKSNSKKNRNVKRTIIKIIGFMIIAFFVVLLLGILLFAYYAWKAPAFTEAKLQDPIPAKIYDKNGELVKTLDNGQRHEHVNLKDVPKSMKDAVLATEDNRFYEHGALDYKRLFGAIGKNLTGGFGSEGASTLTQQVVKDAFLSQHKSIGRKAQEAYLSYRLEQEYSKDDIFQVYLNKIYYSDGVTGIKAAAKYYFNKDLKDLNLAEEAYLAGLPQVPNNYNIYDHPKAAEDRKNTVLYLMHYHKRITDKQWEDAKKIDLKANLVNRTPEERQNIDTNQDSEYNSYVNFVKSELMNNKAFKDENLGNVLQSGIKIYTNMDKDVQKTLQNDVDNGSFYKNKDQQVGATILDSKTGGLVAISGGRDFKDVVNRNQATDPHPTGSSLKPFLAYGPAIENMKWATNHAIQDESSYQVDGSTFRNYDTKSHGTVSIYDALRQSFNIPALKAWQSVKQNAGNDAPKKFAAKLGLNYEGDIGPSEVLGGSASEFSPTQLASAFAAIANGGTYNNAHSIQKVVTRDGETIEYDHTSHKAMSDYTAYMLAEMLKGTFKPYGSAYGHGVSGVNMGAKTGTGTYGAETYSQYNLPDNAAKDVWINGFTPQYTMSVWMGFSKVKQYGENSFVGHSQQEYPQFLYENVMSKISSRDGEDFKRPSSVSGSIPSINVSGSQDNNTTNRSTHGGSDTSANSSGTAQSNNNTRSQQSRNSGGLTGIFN
S. aureus PBP3, sequence (Q9XDB3 1-691): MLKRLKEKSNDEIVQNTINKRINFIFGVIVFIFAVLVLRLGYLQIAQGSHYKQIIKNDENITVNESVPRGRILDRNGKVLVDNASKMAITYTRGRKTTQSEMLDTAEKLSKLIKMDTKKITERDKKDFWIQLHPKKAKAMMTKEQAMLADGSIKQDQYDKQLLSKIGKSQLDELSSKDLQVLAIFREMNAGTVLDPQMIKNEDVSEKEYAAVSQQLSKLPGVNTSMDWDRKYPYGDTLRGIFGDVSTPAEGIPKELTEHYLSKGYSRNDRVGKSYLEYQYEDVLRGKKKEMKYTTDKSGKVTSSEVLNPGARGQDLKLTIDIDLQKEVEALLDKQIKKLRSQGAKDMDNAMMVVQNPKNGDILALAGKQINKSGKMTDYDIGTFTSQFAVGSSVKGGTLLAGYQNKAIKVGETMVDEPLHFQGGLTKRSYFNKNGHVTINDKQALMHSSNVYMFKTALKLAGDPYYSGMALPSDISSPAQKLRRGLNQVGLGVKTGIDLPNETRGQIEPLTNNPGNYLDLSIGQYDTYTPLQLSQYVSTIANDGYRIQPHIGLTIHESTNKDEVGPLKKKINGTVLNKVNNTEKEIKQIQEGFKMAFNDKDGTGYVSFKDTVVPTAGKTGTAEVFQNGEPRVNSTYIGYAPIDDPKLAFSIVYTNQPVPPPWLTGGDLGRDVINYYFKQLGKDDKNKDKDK
H. influenzae PBP3a/b, sequence (P45059 66-580 limits assumed): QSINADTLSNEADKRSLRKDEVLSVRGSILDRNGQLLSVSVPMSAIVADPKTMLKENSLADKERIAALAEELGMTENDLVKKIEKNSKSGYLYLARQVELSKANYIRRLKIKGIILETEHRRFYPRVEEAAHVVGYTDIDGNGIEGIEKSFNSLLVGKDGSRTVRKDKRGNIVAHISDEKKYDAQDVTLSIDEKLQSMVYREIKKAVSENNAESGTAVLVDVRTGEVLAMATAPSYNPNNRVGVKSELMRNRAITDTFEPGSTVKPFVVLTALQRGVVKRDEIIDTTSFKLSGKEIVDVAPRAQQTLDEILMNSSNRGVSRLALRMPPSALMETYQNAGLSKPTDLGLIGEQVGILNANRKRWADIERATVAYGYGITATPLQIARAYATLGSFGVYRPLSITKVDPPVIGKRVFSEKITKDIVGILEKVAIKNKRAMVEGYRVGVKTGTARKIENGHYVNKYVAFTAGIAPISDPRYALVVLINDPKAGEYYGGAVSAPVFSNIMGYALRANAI
H. influenzae PBP1a, sequence (P31776 whole entry): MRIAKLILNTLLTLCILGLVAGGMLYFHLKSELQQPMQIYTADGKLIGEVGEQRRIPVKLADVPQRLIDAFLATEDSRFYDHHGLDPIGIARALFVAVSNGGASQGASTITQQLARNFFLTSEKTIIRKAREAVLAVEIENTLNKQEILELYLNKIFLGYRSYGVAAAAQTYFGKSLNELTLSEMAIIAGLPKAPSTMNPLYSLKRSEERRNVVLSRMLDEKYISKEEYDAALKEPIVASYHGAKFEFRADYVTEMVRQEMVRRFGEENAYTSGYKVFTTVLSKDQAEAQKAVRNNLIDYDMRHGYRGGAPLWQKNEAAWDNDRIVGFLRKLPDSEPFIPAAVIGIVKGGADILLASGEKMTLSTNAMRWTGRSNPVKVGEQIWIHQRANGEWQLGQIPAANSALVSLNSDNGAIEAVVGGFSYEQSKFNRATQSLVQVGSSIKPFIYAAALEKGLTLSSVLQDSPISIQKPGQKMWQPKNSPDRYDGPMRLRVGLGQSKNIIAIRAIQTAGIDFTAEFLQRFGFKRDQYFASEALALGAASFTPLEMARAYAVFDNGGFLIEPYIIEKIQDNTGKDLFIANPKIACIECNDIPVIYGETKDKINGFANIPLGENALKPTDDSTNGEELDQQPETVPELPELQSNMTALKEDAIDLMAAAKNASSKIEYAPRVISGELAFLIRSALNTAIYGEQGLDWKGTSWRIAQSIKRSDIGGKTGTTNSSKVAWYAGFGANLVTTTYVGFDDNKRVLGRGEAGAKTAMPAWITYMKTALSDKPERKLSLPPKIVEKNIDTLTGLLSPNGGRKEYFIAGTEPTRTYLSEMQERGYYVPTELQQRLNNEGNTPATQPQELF

Row | Structure (SMILES) | MIC [1] [µg/mL] | MIC [2] [µg/mL] | MIC [3] [µg/mL] | IC50 [4] [µM] | IC50 [5] [µM] | Relative binding (IC50) for PBP 5/6 [6] [µg/mL] | IC50 [7] [µM] | IC50 [8] [µM] | IC50 [9] [µM] | IC50 [10] [µM] | IC50 [11] [µM] | IC50 [12] [µM] | Binding to S. aureus PBP4 revealed by reduction of Bocillin FL labeling ([12]; S. aureus membranes, in presence of avibactam fixed at 4 μg/ml)
1 | NC(=O)[C@@H]1CC[C@@H]2CN1C(=O)N2OS(=O)(=O)O [AVI, avibactam] | > 128 | 64 (≈ 241 µM) | 256 (≈ 965 µM) | 3.47 | > 49 | >13 | 6.79 | > 121 | > 121 | 192 | 588 | > 965 | –
2 | CC(C)(O/N=C(\C(=O)N[C@@H]1C(=O)N2C(C(=O)[O-])=C(C[n+]3ccccc3)CS[C@H]12)c1csc(N)n1)C(=O)O [CAZ, ceftazidime] | 4 (≈ 7.32 µM) | – | 16 (≈ 29.3 µM) | > 45.7 | 0.366 | >25 | 0.0732 | – | – | 1.28 | > 14.6 | > 14.6 | affinity for PBP4 was much lower
3 | CC1(C)S[C@@H]2[C@H](/N=C/N3CCCCCC3)C(=O)N2[C@H]1C(=O)O [MEC, amdinocillin] | – | – | – | 0.0615 | > 39.9 | – | – | – | – | – | – | – | –
